According to ChEMBL document CHEMBL3046946, “Design, synthesis, and insecticidal activities of new N-benzoyl-N'-phenyl-N'-sulfenylureas” (2009):
≈ marks a conversion by molar mass, not a printed value.

Tests used:
Assay type in all cases: functional
Mythimna separata [1] = test: Insecticidal activity against fourth-instar larval stage of Mythimna separata (Oriental armyworm) in compound-pretreated corn leaves assessed as mortality at 1 mg/l at 25 +/-1degC after 4 days
Mythimna separata [2] = test: Insecticidal activity against fourth-instar larval stage of Mythimna separata (Oriental armyworm) in compound-pretreated corn leaves assessed as mortality at 0.25 mg/l at 25 +/-1degC after 4 days
Mythimna separata [3] = test: Insecticidal activity against fourth-instar larval stage of Mythimna separata (Oriental armyworm) in compound-pretreated corn leaves assessed as mortality at 0.5 mg/l at 25 +/-1degC after 4 days
Spodoptera exigua = test: Insecticidal activity against third-instar larval stage of Spodoptera exigua in cabbage leaves assessed as mortality at 25 +/-1degC treated for 5 secs before larval infestation measured after 4 days by leaf dip method; conditions: foliar, 96 h
Outline: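 Leaf-dip assay. Fresh cabbage leaf disks (1.8 cm diameter) were dipped in test solution for 5 s before larvae were added. LC50 was calculated by Finney probit analysis of the mortality regression lines.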

Plutella xylostella = test: Insecticidal activity against larvae of Plutella xylostella (diamondback moth) in cabbage leaves assessed as mortality at 25 +/-1degC treated for 5 secs before larval infestation measured after 4 days by leafdip method; conditions: 96 h
Outline: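 Leaf-dip assay. Cabbage leaf disks (1.8 cm diameter) were dipped in test solution for 5 s, air-dried, and placed in tubes lined with filter paper. Ten second-instar larvae were added per tube. Percent mortality was read 4 days after treatment, in triplicate. LC50 was derived by Finney probit analysis of the mortality regression lines.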

Mythimna separata [4] = test: Insecticidal activity against fourth-instar larval stage of Mythimna separata (Oriental armyworm) in compound-pretreated corn leaves assessed as mortality at 2.5 mg/l at 25 +/-1degC after 4 days
Culex pipiens pallens [5] = test: Insecticidal activity against fourth-instar larval stage of Culex pipiens pallens (mosquito) assessed as mortality at 0.01 mg/l at 25 +/-1degC after 8 days; conditions: 192 h
Outline: (§1)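 Compounds dissolved in acetone, then diluted with distilled water to the test concentrations. Twenty fourth-instar larvae were placed in 10 mL of each test solution and reared for 8 days. Mortality was scored on a 0–100 scale, where 0 is no activity and 100 is total kill.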

Mythimna separata [6] = test: Insecticidal activity against fourth-instar larval stage of Mythimna separata (Oriental armyworm) in compound-pretreated corn leaves assessed as mortality at 40 mg/l at 25 +/-1degC after 4 days
Mythimna separata [7] = test: Insecticidal activity against fourth-instar larval stage of Mythimna separata (Oriental armyworm) in compound-pretreated corn leaves assessed as mortality at 50 mg/l at 25 +/-1degC after 4 days
Culex pipiens pallens [8] = test: Insecticidal activity against fourth-instar larval stage of Culex pipiens pallens (mosquito) assessed as mortality at 2.5 mg/l at 25 +/-1degC after 8 days; conditions: 192 h; outline: as §1
Culex pipiens pallens [9] = test: Insecticidal activity against fourth-instar larval stage of Culex pipiens pallens (mosquito) assessed as mortality at 5 mg/l at 25 +/-1degC after 8 days; conditions: 192 h; outline: as §1
Mythimna separata [10] = test: Insecticidal activity against fourth-instar larval stage of Mythimna separata (Oriental armyworm) in compound-pretreated corn leaves assessed as mortality at 200 mg/l at 25 +/-1degC after 4 days
Mythimna separata [11] = test: Insecticidal activity against fourth-instar larval stage of Mythimna separata (Oriental armyworm) in compound-pretreated corn leaves assessed as mortality at 100 mg/l at 25 +/-1degC after 4 days
Culex pipiens pallens [12] = test: Insecticidal activity against fourth-instar larval stage of Culex pipiens pallens (mosquito) assessed as mortality at 1 mg/l at 25 +/-1degC after 8 days; conditions: 192 h; outline: as §1
Culex pipiens pallens [13] = test: Insecticidal activity against fourth-instar larval stage of Culex pipiens pallens (mosquito) assessed as mortality at 0.005 mg/l at 25 +/-1degC after 8 days; conditions: 192 h; outline: as §1
Culex pipiens pallens [14] = test: Insecticidal activity against fourth-instar larval stage of Culex pipiens pallens (mosquito) assessed as mortality at 0.0025 mg/l at 25 +/-1degC after 8 days; conditions: 192 h; outline: as §1

| Structure (SMILES) | mortality at 1 µg/mL (Mythimna separata [1]) | mortality at 0.25 µg/mL (Mythimna separata [2]) | mortality at 0.5 µg/mL (Mythimna separata [3]) | mortality at 0.01 µg/mL (Culex pipiens pallens [5]) | mortality at 0.005 µg/mL (Culex pipiens pallens [13]) | also measured |
| --- | --- | --- | --- | --- | --- | --- |
| O=C(NC(=O)N(SNc1ccc(C(F)(F)F)cc1)c1ccc(C(F)(F)F)cc1)c1c(F)cccc1F | 100% | 45% | 80% |  |  |  |
| O=C(NC(=O)N(SN(C(=O)NC(=O)c1c(F)cccc1F)c1ccc(OC(F)(F)F)cc1)c1ccc(OC(F)(F)F)cc1)c1ccccc1Cl | 100% | 50% | 95% |  |  | LC50 (Spodoptera exigua): 31.4 µg/mL (≈ 42 µM); LC50 (Plutella xylostella): 40.1 µg/mL (≈ 53.6 µM) |
| O=C(NC(=O)N(SN(C(=O)NC(=O)c1c(F)cccc1F)c1ccc(Cl)cc1)c1ccc(Cl)cc1)c1c(F)cccc1F | 100% | 25% | 85% |  |  |  |
| O=C(NC(=O)N(SN(C(=O)NC(=O)c1c(F)cccc1F)c1ccc(OC(F)(F)F)cc1)c1ccc(OC(F)(F)F)cc1)c1c(F)cccc1F | 100% | 20% | 55% |  |  |  |
| O=C(NC(=O)N(SSN(C(=O)NC(=O)c1ccccc1Cl)c1ccc(OC(F)(F)F)cc1)c1ccc(OC(F)(F)F)cc1)c1ccccc1Cl | 85% | 10% | 60% |  |  | mortality at 2.5 µg/mL (Mythimna separata [4]): 100% |
| O=C(NC(=O)N(SSN(C(=O)NC(=O)c1c(F)cccc1F)c1ccc(OC(F)(F)F)cc1)c1ccc(OC(F)(F)F)cc1)c1ccccc1Cl | 100% | 0% | 40% |  |  |  |
| O=C(NC(=O)N(SSN(C(=O)NC(=O)c1c(F)cccc1F)c1ccc(OC(F)(F)F)cc1)c1ccc(OC(F)(F)F)cc1)c1c(F)cccc1F | 100% | 20% | 50% |  |  |  |
| O=C(NC(=O)N(SNc1ccc(OC(F)(F)F)cc1)c1ccc(OC(F)(F)F)cc1)c1c(F)cccc1F | 100% | 40% | 90% |  |  |  |
| O=C(NC(=O)N(SNc1ccc(Cl)cc1)c1ccc(Cl)cc1)c1c(F)cccc1F | 100% | 0% | 70% |  |  |  |
| O=C(NC(=O)N(SSNc1ccc(C(F)(F)F)cc1)c1ccc(C(F)(F)F)cc1)c1ccccc1Cl | 70% | 0% | 60% |  |  | mortality at 2.5 µg/mL (Mythimna separata [4]): 100% |
| O=C(NC(=O)N(SSNc1ccc(OC(F)(F)F)cc1)c1ccc(OC(F)(F)F)cc1)c1ccccc1Cl | 100% | 30% | 60% |  |  |  |
| O=C(NC(=O)N(SSNc1ccc(OC(F)(F)F)cc1)c1ccc(OC(F)(F)F)cc1)c1c(F)cccc1F | 100% | 30% | 90% |  |  |  |
| O=C(NC(=O)N(SSNc1ccc(C(F)(F)F)cc1)c1ccc(C(F)(F)F)cc1)c1c(F)cccc1F | 100% | 10% | 70% |  |  |  |
| CCOC(=O)CCN(Cc1ccccc1)SN(C(=O)NC(=O)c1c(F)cccc1F)c1ccc(OC(F)(F)F)cc1 | 100% |  |  | 100% |  | mortality at 40 µg/mL (Mythimna separata [6]): 0.0025% |
| CCOC(=O)CCN(Cc1ccccc1)SN(C(=O)NC(=O)c1c(F)cccc1F)c1ccccc1 |  |  |  |  |  | mortality at 50 µg/mL (Mythimna separata [7]): 30%; mortality at 2.5 µg/mL (Culex pipiens pallens [8]): 60%; mortality at 5 µg/mL (Culex pipiens pallens [9]): 100%; mortality at 200 µg/mL (Mythimna separata [10]): 70%; mortality at 100 µg/mL (Mythimna separata [11]): 40%; mortality at 1 µg/mL (Culex pipiens pallens [12]): 20% |
| CCOC(=O)CCN(Cc1ccccc1)SN(C(=O)NC(=O)c1c(F)cccc1F)c1ccc(Cl)cc1 | 100% | 30% | 50% | 60% | 0% |  |
| O=C(NC(=O)N(SN1CCCCC1)c1ccc(OC(F)(F)F)cc1)c1c(F)cccc1F | 100% | 50% | 100% | 100% | 100% | mortality at 0.0025 µg/mL (Culex pipiens pallens [14]): 75% |
| CCN(CC)SN(C(=O)NC(=O)c1c(F)cccc1F)c1ccccc1 |  |  |  |  |  | mortality at 50 µg/mL (Mythimna separata [7]): 20%; mortality at 2.5 µg/mL (Culex pipiens pallens [8]): 100%; mortality at 5 µg/mL (Culex pipiens pallens [9]): 100%; mortality at 200 µg/mL (Mythimna separata [10]): 70%; mortality at 100 µg/mL (Mythimna separata [11]): 40%; mortality at 1 µg/mL (Culex pipiens pallens [12]): 30% |
| CCN(CC)SN(C(=O)NC(=O)c1c(F)cccc1F)c1ccc(Cl)cc1 | 100% | 20% | 70% | 100% | 10% | mortality at 0.0025 µg/mL (Culex pipiens pallens [14]): 10% |
| CCN(CC)SN(C(=O)NC(=O)c1c(F)cccc1F)c1ccc(OC(F)(F)F)cc1 | 100% | 60% | 100% | 100% | 100% | mortality at 0.0025 µg/mL (Culex pipiens pallens [14]): 40% |
| O=C(NC(=O)N(SN1CCOCC1)c1ccc(OC(F)(F)F)cc1)c1c(F)cccc1F | 100% | 80% | 100% | 100% | 100% | LC50 (Spodoptera exigua): 21.4 µg/mL (≈ 44.9 µM); mortality at 0.0025 µg/mL (Culex pipiens pallens [14]): 20%; LC50 (Plutella xylostella): 45.1 µg/mL (≈ 94.5 µM) |
| O=C(NC(=O)N(SN1CCOCC1)c1ccc(Cl)cc1)c1c(F)cccc1F | 100% | 80% | 100% | 100% | 30% | mortality at 0.0025 µg/mL (Culex pipiens pallens [14]): 0% |
| O=C(NC(=O)N(SN1CCCCC1)c1ccccc1)c1c(F)cccc1F |  |  |  |  |  | mortality at 50 µg/mL (Mythimna separata [7]): 0%; mortality at 2.5 µg/mL (Culex pipiens pallens [8]): 70%; mortality at 5 µg/mL (Culex pipiens pallens [9]): 100%; mortality at 200 µg/mL (Mythimna separata [10]): 90%; mortality at 100 µg/mL (Mythimna separata [11]): 40%; mortality at 1 µg/mL (Culex pipiens pallens [12]): 0% |
| O=C(NC(=O)N(SN1CCCCC1)c1ccc(Cl)cc1)c1c(F)cccc1F | 100% | 20% | 100% | 90% | 0% | mortality at 0.0025 µg/mL (Culex pipiens pallens [14]): 0% |
| O=C(NC(=O)c1c(F)cccc1F)Nc1ccc(Cl)cc1 [DIFLUBENZURON] | 100% | 45% | 100% | 100% | 50% | mortality at 0.0025 µg/mL (Culex pipiens pallens [14]): 10% |
| O=C(NC(=O)c1ccccc1Cl)Nc1ccc(OC(F)(F)F)cc1 [TRIFLUMURON] | 95% | 20% | 40% |  |  | LC50 (Spodoptera exigua): 12 µg/mL (≈ 33.5 µM); LC50 (Plutella xylostella): 49.3 µg/mL (≈ 137 µM); mortality at 2.5 µg/mL (Mythimna separata [4]): 100% |
